# Results: ChEMBL document CHEMBL2413079, “Synthesis of novel psoralen analogues and their in vitro antitumor activity” (2013)
# Assays:
# Format in all cases: functional
# MDA-MB-231 = experiment: Growth inhibition of human MDA-MB-231 cells after 48 hrs by MTS assay; conditions: MDA-MB-231, 48 h
# Summary of the method: (§1)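 Cells grown in DMEM with 10% FBS (15% FBS for TCC-SUP) and 1% penicillin/streptomycin. DMSO stocks freshly diluted in medium; five concentrations tested over 48 h exposure. MTS reagent added for 2 h at 37 °C, 5% CO2, then absorbance read at 490 nm. Viability taken as % of control; GI50 from dose–response curve. Three independent cultures, 4 wells per concentration.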
# HeLa = experiment: Growth inhibition of human HeLa cells after 48 hrs by MTS assay; summary of the method: as §1
# TCC-SUP = experiment: Growth inhibition of human TCCSUP cells after 48 hrs by MTS assay; summary of the method: as §1
SMILES,GI50 (MDA-MB-231) [nM],GI50 (HeLa) [nM],GI50 (TCC-SUP) [nM]
O=c1ccc2c(ccc3c4ccccc4[nH]c23)o1,230,46,27
O=C(O)c1cc2c(ccc3c4ccccc4[nH]c23)oc1=O,265,47,18
CCOC(=O)c1cc2c(ccc3c4ccccc4[nH]c23)oc1=O,413,37,30

# Continued, in another order:
GI50 (MDA-MB-231) [nM],GI50 (HeLa) [nM],SMILES,GI50 (TCC-SUP) [nM]
60,35,Cc1cc(=O)oc2cc3c(cc12)oc1ccccc13,41
78,42,Cc1cc(=O)oc2cc3[nH]c4ccccc4c3cc12,66
